Structures are written as SMILES.

The assay addresses T1, Prostaglandin G/H synthase 1 (Ovis aries, UniProt P05979).
T1 sequence (P05979 whole entry): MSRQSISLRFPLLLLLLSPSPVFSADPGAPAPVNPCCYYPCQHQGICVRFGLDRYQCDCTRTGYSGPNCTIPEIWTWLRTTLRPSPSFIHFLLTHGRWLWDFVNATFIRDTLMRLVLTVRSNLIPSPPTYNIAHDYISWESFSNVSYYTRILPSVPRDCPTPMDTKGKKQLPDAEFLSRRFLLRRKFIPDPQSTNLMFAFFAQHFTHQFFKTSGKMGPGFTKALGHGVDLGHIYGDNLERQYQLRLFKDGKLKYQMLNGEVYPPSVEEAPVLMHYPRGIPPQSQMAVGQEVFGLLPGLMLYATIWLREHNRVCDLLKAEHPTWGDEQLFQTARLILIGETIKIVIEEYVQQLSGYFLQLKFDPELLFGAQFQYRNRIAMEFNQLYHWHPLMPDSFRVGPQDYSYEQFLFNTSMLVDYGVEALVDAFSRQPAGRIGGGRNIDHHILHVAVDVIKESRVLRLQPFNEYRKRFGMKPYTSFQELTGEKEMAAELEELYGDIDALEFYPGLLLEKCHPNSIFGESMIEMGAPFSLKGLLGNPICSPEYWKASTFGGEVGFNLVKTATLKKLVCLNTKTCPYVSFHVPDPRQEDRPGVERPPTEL
Description: Inhibition of ovine COX1 by chemiluminescence assay. Put shortly: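 Enzyme activity read as arachidonate-induced luminescence, taken as a real-time index of COX catalytic turnover; inhibition measured as loss of this luminescence signal.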
For `CS(=O)(=O)c1ccc(C(=O)/C(=C/c2ccccc2)c2ccccc2)cc1`, the IC50 – broadly, the concentration needed to halve the response being measured – is 13.3 µM. The result for `CS(=O)(=O)c1ccc(C(=O)/C(=C\c2ccc(F)cc2)c2ccccc2)cc1` reads 30.9 µM; that for `CS(=O)(=O)c1ccc(C(=O)/C(=C/c2ccc(O)cc2)c2ccccc2)cc1`, 14.4 µM; that for `Cc1ccc(/C=C(\C(=O)c2ccc(S(C)(=O)=O)cc2)c2ccccc2)cc1`, 12.2 µM. In turn, `COc1ccc(/C=C(\C(=O)c2ccc(S(C)(=O)=O)cc2)c2ccccc2)cc1` registered an IC50 of 18.4 µM. Against the preceding molecule, the IC50 is about 1.5-fold higher. The molecule `CS(=O)(=O)c1ccc(C(=O)/C(=C\c2ccccc2)c2ccccc2)cc1` showed an IC50 of 14.3 µM.

Take `CS(=O)(=O)c1ccc(C(=O)C(=Cc2ccncc2)c2ccccc2)cc1` (mixture of isomers): the half-maximal inhibitory concentration (IC50) was 12.4 µM. The same measure for `Cc1ccc(/C=C(/C(=O)c2ccc(S(C)(=O)=O)cc2)c2ccccc2)cc1`: 10.4 µM; for `CS(=O)(=O)c1ccc(C(=O)/C(=C/c2cccs2)c2ccccc2)cc1`: 13.1 µM; for `CS(=O)(=O)c1ccc(C(=O)/C(=C/c2ccc(F)cc2)c2ccccc2)cc1`: 12.6 µM.

`COc1ccc(/C=C(/C(=O)c2ccc(S(C)(=O)=O)cc2)c2ccccc2)cc1` came in with an IC50 of 10.7 µM.

For the origin of these results see ChEMBL document CHEMBL1240503, “Design, synthesis and biological evaluation of new (E)- and (Z)-1,2,3-triaryl-2-propen-1-ones as selective COX-2 inhibitors” (Eur J Med Chem, 2010).
